Measured values reported in publication PMC5756105 (Journal of proteome research, 2017).
Structures can show the parent of a compound that is named as a salt. Where two headings read alike, the source gives them in different places.

Assays:
[1] = tested on: hMSCs; assay: CCK-8 cell viability assay on 96-well plates, basal hMSCs; type: cell-based, human; details: for reduction in toxicity from basal hMSCs to their osteogenic progenies: basal hMSCs vs OD1-OD6; for IC50: read-out: IC50 hMSC
[2] = tested on: hiPSCs; assay: CCK-8 cell viability assay on 96-well plates, basal hiPSCs; type: cell-based, human; details: for higher sensitivity of hiPSCs compared to basal hMSCs: ratio of IC50, hiPSCs vs basal hMSCs; for IC50: read-out: IC50 hiPSC; for dependency of effects on stages of hepatogenic differentiation of hiPSCs: Phase I-III
[3] = tested on: basal hMSCs; assay: qHTS CellTiter-Glo viability assay in 1536-well format, basal hMSCs; type: cell-based, human; details: qHTS CTG, basal vs osteogenesis day 1
Summary of the method: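 hMSCs were seeded at 500 cells/well directly in basal or osteogenic differentiation medium (osteogenesis day 1 arm) and held 24 h at 37°C/5% CO₂. A LOPAC library was then added at seven concentrations (0.0029–46 μM, 1:5 serial dilutions) for 48 h. ATP was read by CellTiter-Glo luminescence after 30 min at room temperature. IC₅₀ and efficacy came from dose-response curves, with hit cutoffs of efficacy ≥ 50% and IC₅₀ ≤ 20 μM.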

[4] = tested on: hMSC-OD1; assay: CCK-8 cell viability assay on 96-well plates, hMSCs osteogenesis Day 1; type: cell-based; details: Homo sapiens, read-out: IC50 hMSC-OD1
[5] = tested on: hMSC-OD3; assay: CCK-8 cell viability assay on 96-well plates, hMSCs osteogenesis Day 3; type: cell-based; details: Homo sapiens, read-out: IC50 hMSC-OD3
[6] = tested on: hMSC-OD6; assay: CCK-8 cell viability assay on 96-well plates, hMSCs osteogenesis Day 6; type: cell-based; details: Homo sapiens, read-out: IC50 hMSC-OD6
[7] = tested on: hepatic differentiation Phase I cells; assay: CCK-8 cell viability assay, hiPSCs at end of hepatogenic differentiation Phase I; type: cell-based; details: Homo sapiens, HepA, 48 h, read-out: IC50 Hepa Diff Phase I
[8] = tested on: hepatic differentiation Phase II cells; type: cell-based; details: Homo sapiens, HepA, 48 h, read-out: IC50 Hepa Diff Phase II
[9] = tested on: hepatic differentiation Phase III cells; type: cell-based; details: Homo sapiens, HepA, 48 h, read-out: IC50 Hepa Diff Phase III
[10] = basal hMSCs, 48-hour treatment, CCK-8, mean ± s.e.m., n=3
[11] = basal hiPSCs, 48-hour treatment, CCK-8, mean ± s.e.m., n=3

CC[n+]1c(/C=C/C=C2/N(C)c3ccccc3C2(C)C)sc2ccccc21.[I-] [AC-93253]
reduction in toxicity from basal hMSCs to their osteogenic progenies [1]: 3~4 fold
IC50 [1, 10]: 3.94 ± 1.18 µM
higher sensitivity of hiPSCs compared to basal hMSCs [2]: more than 30 times
IC50 [2, 11]: 0.09 ± 0.038 µM
toxicity to basal hMSCs versus osteogenic hMSCs in primary screening [3]: much higher toxicity

C[C@@]12C(=O)OC(=O)[C@]1(C)[C@H]1CC[C@@H]2O1 [Cantharidin, cantharidin]
IC50 ([1]; Homo sapiens, 48 h): 1.54 ± 0.5 µM
reduction in toxicity from basal hMSCs to their osteogenic progenies [1]: 3~4 fold
IC50 [4]: 3.98 ± 0.69 µM
IC50 [5]: 4.95 ± 1.33 µM
IC50 [6]: 6.17 ± 2.55 µM
IC50 ([2]; Homo sapiens, 48 h): 4.36 ± 1.4 µM
dependency of effects on stages of hepatogenic differentiation of hiPSCs [2]: not significantly dependent
IC50 [7]: 2.7 ± 0.49 µM
IC50 [8]: 2.58 ± 0.28 µM
IC50 [9]: 1.12 ± 0.34 µM

CC(=O)[C@]1(O)Cc2c(O)c3c(c(O)c2[C@@H](O[C@H]2C[C@H](N)[C@H](O)[C@H](C)O2)C1)C(=O)c1ccccc1C3=O [Idarubicin, idarubicin hydrochloride]
decrease in toxicity from basal to OD6 ([1]; hMSCs, basal vs OD6, p<0.001): 28 fold
IC50 [1, 10]: 0.38 ± 0.074 µM
IC50 [4]: 2.96 ± 0.22 µM
IC50 [5]: 7.43 ± 4.56 µM
IC50 [6]: 10.8 ± 0.43 µM
IC50 ([2]; Homo sapiens, 48 h): 0.004 ± 0.001 µM
dependency of effects on stages of hepatogenic differentiation of hiPSCs [2]: significantly dependent
higher sensitivity of hiPSCs compared to basal hMSCs [2]: more than 30 times
IC50 [7]: 0.07 ± 0.003 µM
IC50 [8]: 1.25 ± 0.23 µM
IC50 [9]: 4.99 ± 1.38 µM

O=C1C(SCCO)=C(SCCO)C(=O)c2ccccc21 [NSC 95397]
differentiation-stage dependency of toxicity on hMSCs ([1]; basal hMSCs vs OD1 to OD6): not differentiation-stage dependent
IC50 [1, 10]: 6.55 ± 1.76 µM
IC50 [2, 11]: 6.91 ± 3.01 µM
